Data set [1] has as its system HeLa. Nature of the data set: Inhibition of macromolecular synthesis in HeLa cells assayed by the incorporation of radioactive thymidine into DNA. Particulars: Homo sapiens. Type of data set: functional, cell-based. Put shortly: (§1)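 HeLa S3 suspension culture in MEM with 5% fetal calf serum and 2 mM L-glutamine. Cells incubated with 0.5 μCi of labeled precursor: [methyl-3H]thymidine for DNA, [5,6-3H]uridine (40 Ci/mmol) for RNA, L-[4,5-3H]leucine (56 Ci/mmol) for protein. Synthesis rate taken as precursor uptake into cold TCA-insoluble material.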

Data set [2] has as its system HeLa. Nature of the data set: Inhibition of HeLa cells growth (cytotoxicity). Type of data set: functional. Particulars: Homo sapiens, read-out: ID50 (the source's name). Put shortly: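 HeLa cells in complete medium, grown to 1.7 × 10^5/mL (100 mL culture). Incubated 16 h with varying concentrations of inhibitor, then growth inhibition assessed.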
Data set [3] concerns HeLa. Nature of the data set: Inhibition of macromolecular synthesis in HeLa cells assayed by the incorporation of radioactive leucine into protein. It is filed as functional, cell-based. Particulars: Homo sapiens. In short, it runs like this:
as §1

Data set [4] relates to HeLa. Kind of data set: Inhibition of macromolecular synthesis in HeLa cells assayed by the incorporation of radioactive uridine into RNA. Type of data set: functional, cell-based. Particulars: Homo sapiens. In short, it runs like this:
as §1

Data set [5] can be described thus: Compound was evaluated for its half-life when nucleophile was added in solution buffered at pH 7.2 in the presence of aminoethanol. It is filed as ADME. The following applies: buffered solution with added nucleophile (aminoethanol). In short, it runs like this: (§2)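 Half-life of each compound measured in aqueous solution buffered at pH 7.2 with a nucleophile, glutathione or aminoethanol, added. Reaction followed kinetically as disappearance of the propenal.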

Data set [6] is described as follows: Compound was evaluated for its half-life when nucleophile was added in solution buffered at pH 7.2 in the presence of glutathione. Type of data set: ADME. The following applies: buffered solution with added nucleophile (glutathione). In short, it runs like this: as §2

As for `O=C/C=C/n1ccc(=O)[nH]c1=O`, the IC50 in data set [1] stood at 30 µM; in data set [2], 4 µM; in data set [3], 30 µM; in data set [4], 30 µM.

`Nc1ccn(/C=C/C=O)c(=O)n1`: the IC50 in data set [1] is over 100 µM; in data set [2], 15 µM; in data set [3], over 100 µM; in data set [4], over 100 µM.

Turning to `Cc1cn(/C=C/C#N)c(=O)[nH]c1=O`, the IC50 in data set [1], in data set [3] and in data set [4] was over 100 µM in each case.

`Cc1cn(C)c(=O)n(/C=C/C=O)c1=O`: the IC50 amounted to 10 µM in data set [1], 3 µM in data set [2], 15 µM in data set [3] and 15 µM in data set [4].

Take `Cc1cn(/C=C/CO)c(=O)[nH]c1=O`: the IC50 in data set [1], in data set [3] and in data set [4] was over 100 µM in each case.

Consider `Nc1nc(O)c2ncn(/C=C/C=O)c2n1`, for which the IC50 is over 100 µM in data set [1], 24 µM in data set [2], over 100 µM in data set [3] and 50 µM in data set [4].

With `CCOC(=O)/C=C/n1cnc2c(N)ncnc21`, the IC50 in data set [1] is 60 µM; in data set [3] it was 100 µM; in data set [4], 100 µM.

Turning to `O=C/C=C/n1cc(C(F)(F)F)c(=O)[nH]c1=O`, the IC50 in data set [1] is 60 µM; in data set [3], 80 µM; in data set [4], over 100 µM.

Regarding `CC(=O)/C=C/n1cc(C)c(=O)[nH]c1=O`, the IC50 in data set [1], in data set [3] and in data set [4] was over 100 µM each time.

For the compound `Cc1cn(/C=C/C=O)c(=O)[nH]c1=O`, the figures for the half-life in data set [5] and in data set [6] were 18 h and 3.5 min, respectively. Also, the IC50 in data set [1] stood at 23 µM; in data set [2], 1 µM; in data set [3], 25 µM; in data set [4] it was 100 µM.

Take `Cc1cn(COCCO)c(=O)n(/C=C/C=O)c1=O`: the IC50 in data set [1] came to 20 µM; in data set [2] it was 6 µM; in data set [3] it was 20 µM; in data set [4] it was 20 µM.

Turning to `Nc1ncnc2c1ncn2/C=C/C=O`, the half-life in data set [5] was 15 h; in data set [6], 2.1 min. For the same compound, the IC50 was 30 µM in data set [1], 2 µM in data set [2], over 100 µM in data set [3] and over 100 µM in data set [4].

As for `Cc1cn([C@@H]2O[C@H](CO)[C@@H](O)[C@@H]2O)c(=O)n(/C=C/C=O)c1=O`, the IC50 in data set [1] is 40 µM; in data set [2], 40 µM; in data set [3], over 100 µM; in data set [4], 100 µM.

Turning to `Cc1cn([C@@H]2O[C@H](CO)[C@@H](O)[C@H]2O)c(=O)n(/C=C/C=O)c1=O`, the IC50 was over 100 µM in data set [1], over 100 µM in data set [3] and 100 µM in data set [4].

Consider `O=C/C=C/n1c(=O)ccn([C@H]2C[C@H](O)[C@@H](CO)O2)c1=O`, for which the IC50 was determined as 0.8 µM in data set [1], 1 µM in data set [2], 15 µM in data set [3] and 15 µM in data set [4].

Turning to `N#C/C=C/n1c(=O)ccn([C@H]2C[C@H](O)[C@@H](CO)O2)c1=O`, the IC50 was 100 µM in data set [1], over 100 µM in data set [3] and 100 µM in data set [4].

Take `CC(=O)/C=C/n1c(=O)ccn([C@H]2C[C@H](O)[C@@H](CO)O2)c1=O`: the IC50 in data set [1] is 1.5 µM; in data set [2], 6 µM; in data set [3] it was over 100 µM; in data set [4] it was 6 µM.

Take `Cc1cn([C@H]2C[C@H](O)[C@@H](CO)O2)c(=O)n(/C=C/C=O)c1=O`: the half-life is 25 h in data set [5] and 8 min in data set [6]. Further, the IC50 is 0.5 µM in data set [1], 1 µM in data set [2], 15 µM in data set [3] and 20 µM in data set [4].

`Cc1cn([C@H]2C[C@H](O)[C@@H](CO)O2)c(=O)n(/C=C/CO)c1=O`: the IC50 in data set [1] was 5 µM; in data set [2], 60 µM; in data set [3] it was over 100 µM; in data set [4] it was 5 µM.

As to `O=C/C=C/n1c(=O)c(I)cn([C@H]2C[C@H](O)[C@@H](CO)O2)c1=O`, the IC50 was 0.3 µM in data set [1], 20 µM in data set [2], 15 µM in data set [3] and 80 µM in data set [4].

In the case of `Cc1cn(/C=C/C=N/O)c(=O)[nH]c1=O`, the IC50 in data set [1], in data set [3] and in data set [4] was over 100 µM in each case.

`O=C/C=C/n1cc(CO)c(=O)[nH]c1=O`: the IC50 in data set [1], in data set [3] and in data set [4] was over 100 µM in each case.

For the compound `O=C/C=C/n1cc(F)c(=O)[nH]c1=O`, the IC50 in data set [1] is 60 µM; in data set [2], 3 µM; in data set [3] it was 40 µM; in data set [4] it was 90 µM.

Regarding `O=C/C=C/n1c(=O)ccn(C2O[C@H](CO)[C@@H](O)[C@H]2O)c1=O` (stereo partly drawn), the IC50 in data set [1] was 10 µM; in data set [2], 9 µM; in data set [3], over 100 µM; in data set [4], 3 µM.

As usually defined, the half-life is the time needed for the level to fall by half in the phase considered.
